Data on 12 compounds can be found in ChEMBL document CHEMBL1126728, “Synthesis and biochemical evaluation of the CBI-PDE-I-dimer, a benzannelated analog of (+)-CC-1065 that also produces delayed toxicity in mice” (J Med Chem, 1993).

The structures appear in SMILES notation.

Test [1] has as its system L1210. The test is described as follows: In vitro cytotoxicity against mouse leukemia L1210 cells. In kind it is functional, cell-based. The method in brief:
(§1)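 L1210 mouse leukemia cells in RPMI 1634 supplemented with 5% fetal calf serum, 0.075% sodium bicarbonate, penicillin and streptomycin. Drug added to cultures at about 5 × 10^3 cells/mL, incubated 3 days at 37 °C. Cell number counted with a Coulter counter; IC50 in nM, run side by side with the corresponding CPI analog.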

The subject of test [2] is Mus musculus. In words: Optimum antitumor dose (OD) against L1210 mouse leukemia cells implanted intraperitoneally in CD2F1 mice. Type of test: functional. In short, it runs like this: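 L1210 cells passaged in DBA/2 female mice, implanted ip (10^6 cells/mouse) in CD2F1 mice, 6 per group, on day 0. Single iv dose 24 h later (day 1) in 2% DMA, 10% Emulphor EL-620P, 88% sterile water; dose response run. Optimum dose (µg/kg) is the dose giving greatest ILS (median survival) with ≤15% drug-related deaths.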

Test [3] relates to Mus musculus. In words: in vivo percent increase in lifespan (ILS) at the optimum dose in L1210 cells. Type of test: functional. The method in brief: (§2)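 L1210 leukemia, passaged in syngeneic DBA/2 female mice, was implanted i.p. at 10^6 cells/mouse on day 0; one i.v. dose on day 1 (2% DMA/10% Emulphor EL-620P/88% water); 6 mice per group; dose-response run. Optimal dose = greatest efficacy with ≤15% drug-related deaths. %ILS = (median survival treated/median survival vehicle control − 1) × 100, counting long-term survivors.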

The test system of test [4] is Mus musculus. The test is described as follows: Median day of death (MDD) in normal (Non tumor bearing) mice treated with a single i.v. dose at 50 ug/kg. Type of test: functional. In short, it runs like this: (§3)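 Non-tumor-bearing mice got one intravenous injection in a vehicle of 2% DMA, 10% Emulphor EL-620P and 88% sterile water. Survival was followed for 90 days, which ended the experiment. Six mice per dose group; the value is the median day of death. Deaths after more than 28 days counted as delayed.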

Test [5] deals with Mus musculus. The test is described as follows: Median day of death (MDD) in normal (Non tumor bearing) mice treated with a single i.v. dose at 100 ug/kg. In kind it is functional. The method in brief: as §3
For test [6], the system named is Mus musculus. In words: Median day of death (MDD) in normal (Non tumor bearing) mice treated with a single i.v. dose at 25 ug/kg. Type of test: functional. The method in brief:
as §3

The subject of test [7] is Mus musculus. The test is described as follows: Median day of death (MDD) in normal (Non tumor bearing) mice treated with a single i.v. dose at 400 ug/kg. In kind it is functional. In short, it runs like this: as §3
Test [8] relates to Mus musculus. In words: Median day of death (MDD) in normal (Non tumor bearing) mice treated with a single i.v. dose at 200 ug/kg. In kind it is functional. The method in brief:
as §3

The subject of test [9] is L1210. In words: In vitro cytotoxicity against mouse leukemia L1210 cells was determined. In kind it is functional, cell-based. The method in brief: as §1
Test [10] deals with Mus musculus. In words: Optimum antitumor dose (OD) against L1210 mouse leukemia cells implanted intraperitoneally in CD2F1 mice (Highest dose tested). In kind it is functional. In short, it runs like this:
as §2

For orientation: IC50 means the midpoint of a concentration-inhibition curve. The term ILS denotes how much longer treated animals lived than controls.

As for `OC1=CC2=NCC3C[C@]23c2ccccc21` (some centres not stated), 6600 nM corresponded to half-maximal inhibition in [1] (IC50).

For `COc1c(O)c2c(c3cc(C(=O)N4CCc5c4c(O)c(OC)c4[nH]c(C(=O)N6CC7C[C@@]78C6=CC(=O)c6ccccc68)cc54)[nH]c13)CCN2C(N)=O` (some centres not stated), the OD in test [2] was found to be 0.2 mg/kg. The ILS in test [3] is 28%. In addition, the MDD in [4] came to 42; in test [5] it was 41; in test [6] it was 48; in [7], 5; in test [8] it was 38. In addition, in [9], the IC50 came out at 0.02 nM.

`Cc1c[nH]c2c1[C@@]13CC1CN(C(=O)c1cc4cc(NC(=O)c5cc6ccccc6[nH]5)ccc4[nH]1)C3=CC2=O` (some centres not stated) registered an OD in [2] of 0.1 mg/kg. In addition, the increase in life span (ILS) in test [3] is reported as 83%. This compound showed an MDD in [8] of 3.

For the compound `OC1=CC2=NCC3C[C@@]23c2ccccc21` (some centres not stated), in test [9], inhibition was half-maximal at 230 nM (IC50). That is a sub-micromolar value.

Compound `O=C1C=C2N(C(=O)c3cc4ccccc4[nH]3)CC3C[C@@]23c2ccccc21` (single isomer, unassigned; (+)) yielded an OD in [2] of 0.8 mg/kg. In test [3], this compound returned an ILS of 50%. Besides, the IC50 in test [9] was 0.1 nM.

As for `O=C(Nc1ccc2[nH]c(C(=O)N3CC4C[C@@]45C3=CC(=O)c3ccccc35)cc2c1)c1cc2ccccc2[nH]1` (single isomer, unassigned; (+)), the OD in [2] is 0.1 mg/kg. This compound also gave an ILS in test [3] of 67%. This compound also yielded an MDD in [8] of 7. Besides, in [9], inhibition was half-maximal at 0.006 nM (IC50).

In test [9], `CC(=O)N1CC2C[C@@]23C1=CC(=O)c1ccccc13` (single isomer, unassigned; (+)) returned an IC50 of 5 nM.

In [2], `COc1c(O)c2c(c3cc(C(=O)N4CCc5c4c(O)c(OC)c4[nH]c(C(=O)N6CC7C[C@]78C6=CC(=O)c6ccccc68)cc54)[nH]c13)CCN2C(N)=O` (single isomer, unassigned; (-)) registered an OD of 0.2 mg/kg. This compound came in with an ILS in test [3] of 6%. Besides, in test [7], the MDD worked out at 5. The compound also had an IC50 in test [9] of 0.01 nM.

`O=C1C=C2N(C(=O)c3cc4ccccc4[nH]3)CC3C[C@]23c2ccccc21` (single isomer, unassigned; (-)) had a 50% inhibitory concentration (IC50) in [9] of 12 nM.

As to `O=C(Nc1ccc2[nH]c(C(=O)N3CC4C[C@]45C3=CC(=O)c3ccccc35)cc2c1)c1cc2ccccc2[nH]1` (single isomer, unassigned; (-)), the OD in [10] is 1.6 mg/kg. Moreover, the ILS in test [3] is given as 50%. The IC50 in test [9] worked out at 0.3 nM.

Consider `CC(=O)N1CC2C[C@]23C1=CC(=O)c1ccccc13` (single isomer, unassigned; (-)), for which the IC50 in [9] is 70 nM.

For `COc1c(O)c2c(c3cc(C(=O)N4CCc5c4c(O)c(OC)c4[nH]c(C(=O)N6C[C@H]7C[C@@]78C6=CC(=O)c6[nH]cc(C)c68)cc54)[nH]c13)CCN2C(N)=O` [(+)-CC-1065], the MDD in test [4] turned out to be 41; in [6], 42.
